PLCg1 inh – PLC-gamma1 enzyme inhibitors, primary screen, biochemical, fluorescence, purified enzyme. 1-phosphatidylinositol 4,5-bisphosphate phosphodiesterase gamma-1 (Homo sapiens), P19174. inhibition, % at 12.2 µM. AID 720700, 2013. 370,000 tested, 0.84% active. fluorogenic substrate; in the data active means inhibition above about 9.5%
Arrestin-AP2 inh – inhibitors of beta-arrestin/AP2 binding, primary screen, biochemical, GPCR trafficking, flow cytometry. beta-arrestin 1 C-terminal peptide binding to AP2 beta2-adaptin appendage (human). FITC-arrestin peptide / GST-AP2 beads; AP2 beta2 appendage carries R879A mutation. inhibition, % at 10 µM. 340,000 tested, 0.31% active. AID 504490, 2011;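 active means inhibition above a set limit, near 3 SD of compounds lacking own fluorescence, cut at about 54% in these data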
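system = GST-tagged AP2 beta2-adaptin appendage (R879A) on 4 µm glutathione beads | reagent = FITC-labelled arrestin peptide probe, 50 nM final | schedule = compound with beads 12 min RT, then probe 1 h RT | signal = HyperCyt-sampled flow cytometry, FL1 channel, ex 488/em 535 nm | read-out = percent response from loss of bead-bound FITC fluorescence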
PLC-beta3 inh – human PLC-beta3 inhibitors, primary screen, biochemical, fluorescence; 370,000 tested, 0.18% active; 1-phosphatidylinositol 4,5-bisphosphate phosphodiesterase beta-3 (Homo sapiens), Q01970; inhibition, % at 12.2 µM; Purified PLC-beta3, fluorogenic substrate; AID 720704, 2013
HGIII-sPLA2 inh – human group III sPLA2 inhibitors, primary screen, biochemical, QFRET, BODIPY PC-A2 liposome substrate. inhibition, % at 12.2 µM. Group 3 secretory phospholipase A2 (Homo sapiens), Q9NZ20. AID 743126, 2013. 370,000 tested, 0.56% active. QFRET BODIPY PC-A2 liposome hydrolysis, fluorescence;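 active means inhibition above mean plus 3 SD of compounds lying within the high and low control bounds, cut at about 19% in these data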
Target sequence (Q9NZ20 whole entry, looked up): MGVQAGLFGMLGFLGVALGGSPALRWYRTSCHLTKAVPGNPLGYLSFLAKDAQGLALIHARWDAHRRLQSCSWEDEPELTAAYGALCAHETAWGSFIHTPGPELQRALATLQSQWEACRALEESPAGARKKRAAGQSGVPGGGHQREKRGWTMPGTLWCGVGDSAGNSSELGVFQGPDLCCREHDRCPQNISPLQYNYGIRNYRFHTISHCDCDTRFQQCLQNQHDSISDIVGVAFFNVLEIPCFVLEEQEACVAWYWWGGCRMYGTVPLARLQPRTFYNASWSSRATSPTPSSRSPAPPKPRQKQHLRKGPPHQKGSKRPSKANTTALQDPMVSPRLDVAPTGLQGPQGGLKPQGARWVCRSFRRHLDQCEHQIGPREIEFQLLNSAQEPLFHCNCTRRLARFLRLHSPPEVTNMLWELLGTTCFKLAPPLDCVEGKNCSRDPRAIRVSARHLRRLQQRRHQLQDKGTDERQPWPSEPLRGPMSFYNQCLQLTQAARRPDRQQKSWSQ
procasp7 counter – procaspase-7 activators, primary screen, counter-screen for procaspase-3 activator project, biochemical, absorbance, HTS, human; Caspase-7 (Homo sapiens), P55210; recombinant procaspase-7, Ac-DEVD-pNA absorbance 405 nm; D23A/D198A/D206A triple mutant, cannot self-cleave; scale: DMSO 0, 5 µM enzyme 100; activation, % at 8.5 µM; 330,000 tested, 0.093% active;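 active means percent activation above the screen-wide mean plus 3 SD, cut at about 25% in these data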
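System: Procaspase-7 triple mutant (PC-7 D3A); measure: % activation from two-timepoint absorbance difference, scaled to controls; times: 1 h compound preincubation, 2 h substrate cleavage, 25 °C; also added: Ac-DEVD-pNA substrate, 400 µM as added; measured by: Epi-absorbance of released pNA at 405 nm, two timepoints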
procasp3 activ – activators of human procaspase-3 D3A mutant, primary screen, biochemical, absorbance, PC-3 D3A mutant, single concentration; activation, % at 8.5 µM; 330,000 tested, 0.11% active; recombinant procaspase-3 D3A, Ac-DEVD-pNA absorbance 405 nm;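 active means activation above the mean of all tested compounds plus 3 SD, cut at about 21% in these data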
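Assay system: Autoprocessing-dead procaspase-3 D3A mutant enzyme; also added: Ac-DEVD-pNA; doses: one concentration, 8.5 µM nominal, 0.8% DMSO; times: 1 h compound preincubation, 2 h substrate hydrolysis at 25 °C; technique: 405 nm absorbance of p-nitroaniline, reads at 0 and 120 min; measure: % activation between DMSO and enzyme-spiked controls; repeats: single replicate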
PLCg1 ctr – PLC-gamma1 enzyme inhibitors, counter-screen for PLC-beta3 inhibitor project, biochemical, fluorescence. shares compounds with PLCg1 inh. 3,300 tested, 3.1% active. inhibition, % at 12.3 µM. purified PLC-gamma1, fluorogenic substrate; in the data active means inhibition above about 9.5%
PLCb3 confirm – PLC-beta3 inhibitor confirmation, biochemical, fluorescence, purified enzyme; shares compounds with PLCg1 inh; fluorogenic substrate fluorescence; 3,300 tested, 1% active; inhibition, % at 12.3 µM
Each line names hits and unclear results; the compound was inactive in the other large screens (follow-up assays come after a bar, where shown). The list is not random: actives were taken first. Their share in the collection is about 1.9%. Unless noted, no stated cut-off is given here; in the data, active means inhibition above about 11%; inactive means the rest.

COC(=O)C1=C(C)N(C)C(=NCc2cc(OC)c(OC)c(OC)c2)NC1c1ccc(Cl)cc1 (stereo not drawn)	PLC-beta3 inh 13.1 (no result: Arrestin-AP2 inh, procasp7 counter, procasp3 activ) | PLCg1 ctr inactive | PLCb3 confirm inactive
COc1ccc(S[C@]2(C(=O)N3CCN(c4ncccn4)CC3)CC(=O)N(C(=O)/C=C/c3ccccc3)[C@@H]2c2ccc(OC)cc2)cc1	none (no result: Arrestin-AP2 inh, procasp7 counter, procasp3 activ)
NS(=O)(=O)c1ccc(CCNC(=O)CN2CCN(Cc3cccc4ccccc34)CC2)cc1	none
CCCC1CCC2(CCC(=O)N2CCC#N)CC1 (stereo not drawn)	none (no result: Arrestin-AP2 inh, procasp7 counter, procasp3 activ)
CCCCNC(=O)COc1ccccc1C(=O)c1cc(C#N)c(=O)n(CCOC)c1	none
C/C(Cl)=C\Cn1c(N2CCCCCC2)nc2c1c(=O)n(C)c(=O)n2C	none
O=C(CCSCc1ccccc1F)N1CCN(c2ccccn2)CC1	PLCg1 inh 10.0 | PLCg1 ctr inactive | PLCb3 confirm inactive
COc1ccc(/C=C2\CC3(OC(=O)C4CCCCC4)CCCN2C3)cc1 (stereo not drawn)	none (no result: Arrestin-AP2 inh, procasp7 counter, procasp3 activ)
O=c1c2cc(Br)ccc2nc2n1CCCCC2	none (no result: PLCg1 inh, PLC-beta3 inh, HGIII-sPLA2 inh)
Cc1cc(C)cc(N(CC(=O)Nc2cc(C)ccc2C)S(=O)(=O)c2c(C)[nH]c(=O)[nH]c2=O)c1	PLCg1 inh 10.3 | PLCg1 ctr inactive | PLCb3 confirm inactive
O=C(CS(=O)c1cccc(C(F)(F)F)c1)Nc1ccc(Cl)cc1Cl (stereo not drawn)	PLCg1 inh 17 | PLCg1 ctr 13 | PLCb3 confirm inactive
Cc1cc(C)nc(N2CCC(C(=O)N(C)CCc3ccccn3)CC2)n1	none (no result: Arrestin-AP2 inh, procasp7 counter, procasp3 activ)
Cc1ccc(-n2c(SCC(=O)N(C)C3CCS(=O)(=O)C3)nc3ccccc3c2=O)c(C)c1 (stereo not drawn)	none
Cc1cccc(S(=O)(=O)N2CCCc3ccccc32)c1	PLCg1 inh 9.6 | PLCg1 ctr inactive | PLCb3 confirm inactive
CSCCC(c1nc2ccccc2[nH]1)n1c(=O)c(-c2ccco2)nc2ccccc21 (stereo not drawn)	none (no result: Arrestin-AP2 inh, procasp7 counter, procasp3 activ)
CCCCn1c(/C=C/c2ccco2)nc2ccccc21	none
O=C(C[C@@H]1C/C=C\C[C@@H](Cc2ccc(F)cc2)C(=O)OC[C@H]2CCCN2C1=O)NCCO	none (no result: Arrestin-AP2 inh)
O=C1NC(=S)S/C1=C\c1ccc(SCc2ccccc2)o1	PLCg1 inh 57 | PLCg1 ctr 29 | PLCb3 confirm inactive
C/C(=N/NC(=O)c1ccccc1)c1ccc(NC(=O)C(F)(F)F)cc1	PLC-beta3 inh 11 | PLCg1 ctr inactive | PLCb3 confirm inactive
CCN(CC(=O)Nc1cc(Cl)ccc1C)C(=O)C1CC1	PLCg1 inh 14 | PLCg1 ctr inactive | PLCb3 confirm inactive
CC(C)(C)OC(=O)N[C@H](C(=O)OC(C)(C)C)c1ccc2c(c1)OCO2	PLCg1 inh 10 | PLCg1 ctr inactive | PLCb3 confirm inactive
CC(Oc1ccccc1)C(=O)Nc1cccc(NC(=O)c2ccco2)c1 (stereo not drawn)	PLCg1 inh 11.0 | PLCg1 ctr inactive | PLCb3 confirm inactive
Cc1cc(F)ccc1C(=O)N1CCC(Oc2cccnc2)CC1	none (no result: Arrestin-AP2 inh, procasp7 counter, procasp3 activ)
COc1ccc(OC)c(N(C(=O)c2snc(C(N)=O)c2N)C(C(=O)NCc2ccccc2)c2ccc(O)cc2)c1 (stereo not drawn)	none
COc1ccc(C2c3c(-c4ccccc4)n[nH]c3C(=O)N2c2ccc(C(=O)O)cc2)cc1 (stereo not drawn)	PLCg1 inh 11 | PLCg1 ctr inactive | PLCb3 confirm inactive
Cc1ccc(N2C(=O)C3C4C=CC(C4)C3C2=O)cc1C (stereo not drawn)	none
CN1CC=C(c2ccccc2)N(c2ccccc2)C1=O	PLC-beta3 inh 12 (no result: Arrestin-AP2 inh, procasp7 counter, procasp3 activ) | PLCg1 ctr inactive | PLCb3 confirm inactive
O=C(c1cccnc1)N1CCCC(Nc2ccc(F)cc2)C1 (stereo not drawn)	PLCg1 inh 14.5 | PLCg1 ctr inactive | PLCb3 confirm inactive
CCN1C(=O)/C(=C\N(C)C)S/C1=N\S(=O)(=O)c1ccc(C)cc1	none
CC(C)(C)OC(=O)N1c2ccccc2[C@]2(N3CCCC3)C[C@H](C(=O)O)N(C(=O)OC(C)(C)C)[C@H]12	none (no result: Arrestin-AP2 inh, procasp7 counter, procasp3 activ)
N#Cc1c(NC(=O)CSc2nnnn2C2CCCC2)sc2c1CCCC2	PLCg1 inh 10.0 | PLCg1 ctr inactive | PLCb3 confirm inactive
COc1ccc(CCNC(=O)c2cccc(Br)c2)cc1OC	PLCg1 inh 11 | PLCg1 ctr inactive | PLCb3 confirm inactive
CC(C)N(C(=O)[C@H]1C[C@H](CC(=O)NCCN2CCOCC2)C(=O)N2CCc3c([nH]c4ccc(Cl)cc34)[C@]12C)C(C)C	PLCg1 inh 9.9 | PLCg1 ctr inactive | PLCb3 confirm inactive
O=C(CSc1ccc(-c2cccc([N+](=O)[O-])c2)nn1)N1CCCCC1	PLCg1 inh 14 | PLCg1 ctr inactive | PLCb3 confirm inactive
COc1ccc2c(c1)CN1C(=O)N(CC(C)C)S(=O)(=O)CC21 (stereo not drawn)	none (no result: Arrestin-AP2 inh, procasp7 counter, procasp3 activ)
COc1cc(/C=N/Nc2nc(Nc3ccccc3)nc(N3CCCCC3)n2)ccc1OCC(=O)O	PLCg1 inh 12 | PLCg1 ctr inactive | PLCb3 confirm inactive
COC(=O)[C@H](C(C)C)N(Cc1cn(Cc2ccccc2)nn1)S(=O)(=O)c1ccccc1Br	none (no result: Arrestin-AP2 inh, procasp7 counter, procasp3 activ)
CCN(CC)S(=O)(=O)c1cccc(-c2nnc(SCC(N)=O)n2CCc2ccccc2)c1	PLCg1 inh 12 | PLCg1 ctr inactive | PLCb3 confirm inactive
